{"source": "PubChem BioAssay AID743214", "about": "(The Scripps Research Institute Molecular Screening Center, 2013)", "note": "The whole screen tested about 2,100 compounds, of which about 10 (0.5%) were called active.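 Rule for the calls: active = mean triplicate inhibition above the solvent-only control wells' mean plus 3 SD (cut at about 12% in these data); inactive = the rest.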 A selection follows.", "data": [{"biological_target": "Disintegrin and metalloproteinase domain-containing protein 17 (Homo sapiens) (UniProt P78536)", "sequence (P78536 215-824 limits assumed)": "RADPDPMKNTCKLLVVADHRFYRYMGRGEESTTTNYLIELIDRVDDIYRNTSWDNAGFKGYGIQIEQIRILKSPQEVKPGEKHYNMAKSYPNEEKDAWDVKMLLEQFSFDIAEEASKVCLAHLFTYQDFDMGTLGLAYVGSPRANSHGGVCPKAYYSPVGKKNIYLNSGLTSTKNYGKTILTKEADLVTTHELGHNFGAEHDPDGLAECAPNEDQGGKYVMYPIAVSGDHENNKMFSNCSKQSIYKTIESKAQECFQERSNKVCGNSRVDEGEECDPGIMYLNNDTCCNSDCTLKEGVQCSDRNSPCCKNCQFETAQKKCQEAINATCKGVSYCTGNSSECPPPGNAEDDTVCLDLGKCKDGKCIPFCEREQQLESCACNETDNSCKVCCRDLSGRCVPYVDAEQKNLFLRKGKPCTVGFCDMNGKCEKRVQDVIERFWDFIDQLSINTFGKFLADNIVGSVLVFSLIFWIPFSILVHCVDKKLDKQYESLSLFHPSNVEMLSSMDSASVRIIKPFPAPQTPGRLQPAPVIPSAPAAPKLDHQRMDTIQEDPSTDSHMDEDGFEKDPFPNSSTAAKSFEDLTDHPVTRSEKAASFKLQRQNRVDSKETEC", "assay": "inhibition of ADAM17 peptide cleavage – biochemical, QFRET, high throughput, counter-screen for ADAM10 exosite inhibitor project (AID 743214);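 note: 0% = DMSO wells and 100% = marimastat wells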", "settings": "EDANS fluorescence, at 6.95 µM, hits give high values", "method_in_brief": "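Read-out: percent inhibition scaled between DMSO and 1 µM marimastat wells; System: ADAM17 enzyme, quenched-FRET peptide cleavage; Quantity: ADAM17 added as 2X stock of 20 nM; Also added: DM2 peptide substrate; Incubation: 30 min compound–enzyme preincubation, then 3 h reaction, both 25 °C; Technique: fluorescence at ex 359 / em 460 nm.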", "values": [{"smiles": "COc1cc(/C=N/O)cc(Br)c1OS(=O)(=O)c1ccc(C)cc1", "inhibition": "0.97% (inactive)"}, {"smiles": "CC(C)C(=O)Nc1cccc(NC(=S)NC(=O)C(c2ccccc2)c2ccccc2)c1", "inhibition": "3.08% (inactive)"}, {"smiles": "CC(C)(C)OC(=O)N1CCC(NC(=O)c2[nH]cnc2C(=O)N[C@@H](Cc2ccccc2)C(=O)OCc2ccccc2)CC1", "inhibition": "3.26% (inactive)"}, {"smiles": "CCOc1ccc(N2C(=O)CC(N(CCc3ccc(OC)c(OC)c3)C(=S)Nc3ccccc3)C2=O)cc1", "note": "(stereo not given)", "inhibition": "0.25% (inactive)"}, {"smiles": "CCCC(=O)n1nc(NCc2ccc(OC)cc2)nc1NCc1ccc(OC)cc1", "inhibition": "2.02% (inactive)"}, {"smiles": "O=C(/C=C/c1ccc(F)cc1)NC(=S)NNC(=O)c1cccnc1", "inhibition": "0.5% (inactive)"}, {"smiles": "COc1cccc(NC(=O)C2C(c3ccccc3)C2(Cl)Cl)c1", "note": "(stereo not given)", "inhibition": "1% (inactive)"}, {"smiles": "CC1(C)C=Cc2c(ccc3c2OC[C@@H](c2ccc(O)cc2O)C3)O1", "inhibition": "2.8% (inactive)"}, {"smiles": "Cc1ccc(C)c(NC(=S)NNC(=O)c2csc(C)c2)c1", "inhibition": "2.16% (inactive)"}, {"smiles": "COc1ccc(S(=O)(=O)N2CCN(C(C)C(=O)Nc3ccc(C(C)C)cc3)CC2)cc1", "note": "(stereo not given)", "inhibition": "1.3% (inactive)"}, {"smiles": "COc1ccc(C(=O)NNC(=S)NC(=O)c2ccccc2)cc1", "inhibition": "0.42% (inactive)"}, {"smiles": "O=C1[C@H]2[C@@H](c3ccc(F)cc3)N3C(=O)N(c4ccc(C(F)(F)F)cc4)C(=O)[C@@]3(Cc3ccccc3)[C@H]2C(=O)N1C1CCCCC1", "inhibition": "2.35% (inactive)"}, {"smiles": "COc1cccc(CC2(CO)CCCN(Cc3ccc(OC(F)F)cc3)C2)c1", "note": "(stereo not given)", "inhibition": "0.36% (inactive)"}, {"smiles": "CC(C)Oc1cc(F)ccc1-c1cc(C(=O)Nc2cccc(Cl)c2)[nH]n1", "inhibition": "2.81% (inactive)"}, {"smiles": "CCOc1cc(NC(=O)c2ccccc2C(=O)O)c(OCC)cc1NC(=O)c1ccccc1F", "inhibition": "2.06% (inactive)"}, {"smiles": "Cc1csc(NC(=S)Nc2cccc(Cl)c2)n1", "inhibition": "2.94% (inactive)"}, {"smiles": "O=C(NC(Cc1c[nH]c2ccccc12)C(=O)N/N=C/c1ccc(Br)cc1)c1cccs1", "note": "(stereo not given)", "inhibition": "3.25% (inactive)"}, {"smiles": "Cc1cc(C)cc(NS(=O)(=O)c2ccc(Oc3ncc(C(F)(F)F)cc3Cl)cc2)c1", "inhibition": "5.19% (inactive)"}, {"smiles": "Cc1ccc(N(NC(=O)C(C)(C)O)C(=O)c2ccccc2)cc1C", "inhibition": "-0.31% (inactive)"}, {"smiles": "O=C1[C@H]2[C@@H](c3ccc(C(F)(F)F)cc3)N[C@]3(CCCN(Cc4ccc(Br)cc4)C3=O)[C@H]2C(=O)N1Cc1ccccc1", "inhibition": "2.47% (inactive)"}, {"smiles": "Cc1[nH]c2ccccc2c1C(=O)COC(=O)c1c(-c2ccccc2)noc1C", "inhibition": "2.46% (inactive)"}, {"smiles": "CC1(Cc2cccc(C#N)c2)C(=O)Nc2ccc(-c3cccc(C(F)(F)F)c3)cc21", "note": "(stereo not given)", "inhibition": "2.64% (inactive)"}, {"smiles": "Cc1ccc(OCc2nnc(SC/C=C/c3ccccc3)n2Cc2ccco2)cc1", "inhibition": "2.07% (inactive)"}, {"smiles": "Cc1ccccc1-n1c(SCC(=O)Nc2cccc3ccccc23)nc(O)cc1=O", "inhibition": "0.79% (inactive)"}, {"smiles": "O=C(CNC(=O)c1ccc(Cl)cc1Cl)NCC(=O)Nc1ccccc1N1CCOCC1", "inhibition": "-0.05% (inactive)"}, {"smiles": "Cc1cnc(C(=O)OCc2c(C)cc(C(C)(C)C)cc2C)cn1", "inhibition": "0.19% (inactive)"}, {"smiles": "Cc1cc(C)cc(NC(=O)CSCc2cnn(-c3ccccc3)c2-n2cccc2)c1", "inhibition": "1.7% (inactive)"}, {"smiles": "c1ccc2c(CCN3CCNC[C@H]3Cc3cccc4ccccc34)cccc2c1", "inhibition": "2.24% (inactive)"}, {"smiles": "Cc1cc(O)ccc1-c1cc(C(=O)NCc2cc(C(F)(F)F)cc(C(F)(F)F)c2)[nH]n1", "inhibition": "1.86% (inactive)"}, {"smiles": "Cc1cc(C)cc(NC(=S)NCCc2c[nH]c3ccccc23)c1", "inhibition": "0.79% (inactive)"}, {"smiles": "COc1ccc(C2CC(c3ccccc3)=NN2C(=O)COC(=O)COc2ccccc2)cc1", "note": "(stereo not given)", "inhibition": "3.56% (inactive)"}, {"smiles": "C=CC[C@H](CC(=O)N(CCO)Cc1ccccc1)C(=O)N[C@@H](COC(=O)[C@@H](CC=C)Cc1ccc(F)cc1)Cc1ccccc1", "inhibition": "3.06% (inactive)"}, {"smiles": "CCC(C)(C)c1ccc(Oc2ccc(NC(=O)COC(=O)C3=COCCO3)cc2)cc1", "inhibition": "3.28% (inactive)"}, {"smiles": "COc1ccc(Cl)cc1NC(=O)CN(C)C(=O)CCCc1c[nH]c2ccccc12", "inhibition": "0.4% (inactive)"}, {"smiles": "COc1ccccc1CC1(C)C(=O)Nc2ccc(OC(F)(F)F)cc21", "note": "(stereo not given)", "inhibition": "0.53% (inactive)"}, {"smiles": "CC(C)(C)OC(=O)CNC(=O)c1[nH]cnc1C(=O)N[C@@H](Cc1ccccc1)C(=O)OCc1ccccc1", "inhibition": "2.08% (inactive)"}, {"smiles": "C=CCC[C@@H](Cc1ccc(F)cc1)C(=O)OC[C@H](Cc1c[nH]c2ccccc12)NC(=O)[C@@H](CC=C)CC(=O)N(CCO)Cc1ccccc1", "inhibition": "3.11% (inactive)"}, {"smiles": "Cc1cc(Nc2ccccc2)n(C(=O)c2ccc(N)cc2)n1", "inhibition": "0.56% (inactive)"}, {"smiles": "O=C(NCc1ccccc1)c1onc(CSc2nc3ccccc3[nH]2)c1C(=O)NCc1ccccc1", "inhibition": "1.52% (inactive)"}, {"smiles": "COc1ccc(C(=O)NN2C(=O)C3C(c4ccccc4)C=CC(c4ccccc4)C3C2=O)cc1", "note": "(stereo not given)", "inhibition": "2.28% (inactive)"}, {"smiles": "N#Cc1nc(Cc2cccc3ccccc23)oc1NCc1ccc2c(c1)OCO2", "inhibition": "2.25% (inactive)"}, {"smiles": "CC(C)Oc1ccc(CC(=O)NNC(=S)Nc2ccc(Br)cc2)cc1", "inhibition": "0.68% (inactive)"}, {"smiles": "Cn1nc(C(F)(F)F)c(C(=O)Nc2cccc(C(F)(F)F)c2)c1SCc1ccc(Cl)cc1", "inhibition": "2.65% (inactive)"}, {"smiles": "O=C(Oc1cccc(N2C(=O)C3C4c5ccccc5C(c5ccccc54)C3C2=O)c1)c1ccco1", "note": "(stereo not given)", "inhibition": "1.5% (inactive)"}, {"smiles": "COc1cc(/C=N/n2c(C)n[nH]c2=S)ccc1OCc1ccccc1", "inhibition": "-0.91% (inactive)"}]}]}
